# From ChEMBL document CHEMBL4118255, “Synthesis and antibacterial evaluation of novel 11-O-aralkylcarbamoyl-3-O-descladinosylclarithromycin derivatives” (2018)
# Key:
# Format in all cases: functional
# Staphylococcus aureus [1] = experiment: Antibacterial activity against erythromycin-susceptible Staphylococcus aureus ATCC 25923 after 24 hrs by […]; conditions: ATCC 25923, 24 h
# Escherichia coli = experiment: Antibacterial activity against penicillin-susceptible Escherichia coli ATCC 25922 incubated for 24 hrs by […]; conditions: ATCC 25922, 24 h
# Streptococcus pyogenes [2] = experiment: Antibacterial activity against erythromycin-susceptible Streptococcus pyogenes after 24 hrs […]
# Pseudomonas aeruginosa = experiment: Antibacterial activity against penicillin-susceptible Pseudomonas aeruginosa ATCC 27853 incubated for 24 hrs by […]; conditions: ATCC 27853, 24 h
# Bacillus subtilis = experiment: Antibacterial activity against erythromycin-susceptible Bacillus subtilis ATCC 9372 after 24 hrs by tube-dilution method; conditions: ATCC 9372, 24 h
# How it was run: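 MIC by standard NCCLS broth microdilution. Reference macrolides clarithromycin and azithromycin run alongside.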
# Staphylococcus aureus [3] = experiment: Antibacterial activity against methicillin-resistant Staphylococcus aureus ATCC 43300 after 24 hrs by tube-dilution method; conditions: ATCC 43300, 24 h
# How it was run: (§1)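 MIC determined by the NCCLS-recommended standard broth microdilution method against erythromycin-resistant S. pneumoniae strains (A22072 mef, B1 erm, AB11 erm plus mef) and methicillin-resistant S. aureus ATCC43300.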
# Streptococcus pneumoniae [4] = experiment: Antibacterial activity against erythromycin-resistant Streptococcus pneumoniae B1 harboring ermB gene after 24 hrs by tube-dilution method; conditions: B1, 24 h; how it was run: as §1
# Streptococcus pneumoniae [5] = experiment: Antibacterial activity against erythromycin-resistant Streptococcus pneumoniae A22072 harboring mefA gene after 24 hrs by […]; conditions: A22072, 24 h
# Streptococcus pneumoniae [6] = experiment: Antibacterial activity against erythromycin-resistant Streptococcus pneumoniae AB11 harboring ermB and mefA genes after 24 hrs by tube-dilution method; conditions: AB11, 24 h; how it was run: as §1
# Streptococcus pyogenes [7] = experiment: Antibacterial activity against erythromycin-resistant Streptococcus pyogenes R1 after 24 hrs by tube-dilution method; conditions: R1, 24 h
# Streptococcus pneumoniae [8] = experiment: Potency index, ratio of azithromycin MIC to compound MIC for erythromycin-resistant Streptococcus pneumoniae A22072 harboring mefA gene
# Streptococcus pneumoniae [9] = experiment: Potency index, ratio of clarithromycin MIC to compound MIC for erythromycin-resistant Streptococcus pneumoniae A22072 harboring mefA gene
# Staphylococcus aureus [10] = experiment: Potency index, ratio of azithromycin MIC to compound MIC for methicillin-resistant Staphylococcus aureus ATCC 43300
# Staphylococcus aureus [11] = experiment: Potency index, ratio of clarithromycin MIC to compound MIC for methicillin-resistant Staphylococcus aureus ATCC 43300
Structure (SMILES),MIC (Staphylococcus aureus [1]) [µg/mL],MIC (Escherichia coli) [µg/mL],MIC (Streptococcus pyogenes [2]) [µg/mL],MIC (Pseudomonas aeruginosa) [µg/mL],MIC (Bacillus subtilis) [µg/mL],MIC (Staphylococcus aureus [3]) [µg/mL],MIC (Streptococcus pneumoniae [4]) [µg/mL],MIC (Streptococcus pneumoniae [5]) [µg/mL],MIC (Streptococcus pneumoniae [6]) [µg/mL],MIC (Streptococcus pyogenes [7]) [µg/mL],Ratio (Streptococcus pneumoniae [8]),Ratio (Streptococcus pneumoniae [9]),Ratio (Staphylococcus aureus [10]),Ratio (Staphylococcus aureus [11])
CC[C@H]1OC(=O)[C@H](C)C(=O)[C@H](C)[C@@H](O[C@@H]2O[C@H](C)C[C@H](N(C)C)[C@H]2O)[C@](C)(OC)C[C@@H](C)C(=O)[C@H](C)[C@@H](OC(=O)NCCNC(=O)C#Cc2ccc(Cl)cc2)[C@]1(C)O,8,> 128,1,> 128,2,64,128,2,64,128,–,–,–,–
CC[C@H]1OC(=O)[C@H](C)C(=O)[C@H](C)[C@@H](O[C@@H]2O[C@H](C)C[C@H](N(C)C)[C@H]2O)[C@](C)(OC)C[C@@H](C)C(=O)[C@H](C)[C@@H](OC(=O)NCCNC(=O)C#Cc2ccc(Cl)cc2Cl)[C@]1(C)O,16,> 128,1,> 128,1,128,128,2,128,128,–,–,–,–
CC[C@H]1OC(=O)[C@H](C)C(=O)[C@H](C)[C@@H](O[C@@H]2O[C@H](C)C[C@H](N(C)C)[C@H]2O)[C@](C)(OC)C[C@@H](C)C(=O)[C@H](C)[C@@H](OC(=O)NCCNC(=O)C#Cc2ccc(F)cc2)[C@]1(C)O,16,> 128,1,> 128,2,128,128,2,64,> 128,–,–,–,–
CC[C@H]1OC(=O)[C@H](C)C(=O)[C@H](C)[C@@H](O[C@@H]2O[C@H](C)C[C@H](N(C)C)[C@H]2O)[C@](C)(OC)C[C@@H](C)C(=O)/C(C)=C/[C@]1(C)O,> 128,> 128,> 16,64,128,> 128,> 128,64,> 128,> 128,–,–,–,–
CC[C@H]1OC(=O)[C@H](C)[C@@H](OC(=O)Cc2cccnc2)[C@H](C)[C@@H](O[C@@H]2O[C@H](C)C[C@H](N(C)C)[C@H]2O)[C@](C)(OC)C[C@@H](C)C(=O)/C(C)=C/[C@]1(C)O,1,128,0.25,128,1,128,32,1,16,128,–,–,–,–
CC[C@H]1OC(=O)[C@H](C)[C@@H](OC(=O)Cc2cccnc2)[C@H](C)[C@@H](O[C@@H]2O[C@H](C)C[C@H](N(C)C)[C@H]2O)[C@](C)(OC)C[C@@H](C)C(=O)[C@H](C)[C@@H](OC(=O)NCCNC(=O)c2ccc([N+](=O)[O-])cc2)[C@]1(C)O,1,64,0.03,64,2,128,32,0.5,8,> 128,8,4,–,–
CC[C@H]1OC(=O)[C@H](C)[C@@H](OC(=O)Cc2cccnc2)[C@H](C)[C@@H](O[C@@H]2O[C@H](C)C[C@H](N(C)C)[C@H]2O)[C@](C)(OC)C[C@@H](C)C(=O)[C@H](C)[C@@H](OC(=O)NCCNC(=O)/C=C/c2ccc([N+](=O)[O-])cc2)[C@]1(C)O,8,128,0.125,128,4,64,32,1,8,> 128,–,–,–,–
CC[C@H]1OC(=O)[C@H](C)[C@@H](OC(=O)Cc2cccnc2)[C@H](C)[C@@H](O[C@@H]2O[C@H](C)C[C@H](N(C)C)[C@H]2O)[C@](C)(OC)C[C@@H](C)C(=O)[C@H](C)[C@@H](OC(=O)NCCNC(=O)/C=C/c2ccco2)[C@]1(C)O,16,128,0.125,> 128,8,32,64,1,16,> 128,–,–,4,4
CC[C@H]1OC(=O)[C@H](C)C(=O)[C@H](C)[C@@H](O[C@@H]2O[C@H](C)C[C@H](N(C)C)[C@H]2O)[C@](C)(OC)C[C@@H](C)C(=O)[C@H](C)[C@@H](OC(=O)NCCNC(=O)C#Cc2ccc(C)cc2)[C@]1(C)O,8,> 128,0.25,128,1,128,128,0.5,64,> 128,8,4,–,–
CC[C@H]1OC(=O)[C@H](C)[C@@H](OC(=O)Cc2cccnc2)[C@H](C)[C@@H](O[C@@H]2O[C@H](C)C[C@H](N(C)C)[C@H]2O)[C@](C)(OC)C[C@@H](C)C(=O)[C@H](C)[C@@H](OC(=O)NCCNC(=O)C#Cc2ccc(C)cc2)[C@]1(C)O,8,> 128,0.25,> 128,2,128,64,1,32,> 128,–,–,–,–
CC[C@H]1OC(=O)[C@H](C)C(=O)[C@H](C)[C@@H](O[C@@H]2O[C@H](C)C[C@H](N(C)C)[C@H]2O)[C@](C)(OC)C[C@@H](C)C(=O)[C@H](C)[C@@H](OC(=O)NCCNC(=O)C#Cc2ccccc2)[C@]1(C)O,32,> 128,2,> 128,4,128,128,4,128,> 128,–,–,–,–
CC[C@H]1OC(=O)[C@H](C)C(=O)[C@H](C)[C@@H](O[C@@H]2O[C@H](C)C[C@H](N(C)C)[C@H]2O)[C@](C)(OC)C[C@@H](C)C(=O)[C@H](C)[C@@H](OC(=O)NCCNC(=O)C#Cc2ccc(Br)cc2)[C@]1(C)O,8,128,1,> 128,1,16,128,2,32,64,–,–,8,8
CC[C@H]1OC(=O)[C@H](C)C(=O)[C@H](C)[C@@H](O[C@@H]2O[C@H](C)C[C@H](N(C)C)[C@H]2O)[C@](C)(OC)C[C@@H](C)C(=O)[C@H](C)[C@@H](OC(=O)NCCNC(=O)C#Cc2cccc3ccccc23)[C@]1(C)O,16,> 128,0.5,> 128,1,64,128,1,128,64,–,–,–,–
CC[C@H]1OC(=O)[C@H](C)C(=O)[C@H](C)[C@@H](O[C@@H]2O[C@H](C)C[C@H](N(C)C)[C@H]2O)[C@](C)(OC)C[C@@H](C)C(=O)[C@H](C)[C@@H](OC(=O)NCCNC(=O)C#Cc2ccccc2Cl)[C@]1(C)O,16,> 128,1,> 128,4,128,128,2,128,> 128,–,–,–,–
CC[C@H]1OC(=O)[C@H](C)[C@@H](O[C@H]2C[C@@](C)(OC)[C@@H](O)[C@H](C)O2)[C@H](C)[C@@H](O[C@@H]2O[C@H](C)C[C@H](N(C)C)[C@H]2O)[C@](C)(O)C[C@@H](C)CN(C)[C@H](C)[C@@H](O)[C@]1(C)O [AZITHROMYCIN],0.25,16,0.03,16,0.25,> 128,> 128,4,> 128,> 128,–,–,–,–
CC[C@H]1OC(=O)[C@H](C)[C@@H](O[C@H]2C[C@@](C)(OC)[C@@H](O)[C@H](C)O2)[C@H](C)[C@@H](O[C@@H]2O[C@H](C)C[C@H](N(C)C)[C@H]2O)[C@](C)(OC)C[C@@H](C)C(=O)[C@H](C)[C@@H](O)[C@]1(C)O [CLARITHROMYCIN],0.25,64,0.03,64,0.25,> 128,> 128,2,128,> 128,–,–,–,–
